Experimental findings from PubChem BioAssay are described below.

A short description of test [1]: inhibitors of TNFa-induced NFkB p65 translocation, primary screen, imaging, HUVEC, MLSMR starter and 10KST1 sets (AID 438;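 active = inhibition above 20% together with a positive visual image hit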;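 note: compound added about 3h40 before a 20 min TNFalpha stimulation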;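 for inhibition: signal is the nuclear over cytoplasmic p65 intensity ratio per well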). Particulars: HUVEC TNFa-induced p65 nuclear translocation; cell count: measured here: nuclei count (cytotoxicity indicator), at 2.08 µM; inhibition: at 2 µM, stronger effect = higher value, 0% TNFa-plus-vehicle, 100% no-TNFa wells.
Test [2] is described as follows: inhibitors of mutant huntingtin aggregation, primary screen, imaging, exon1htt(103Q)mCFP cells, high-content imaging (AID 483;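 active = visual image review flags a hit and inhibition of aggregation exceeds 20%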;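 note: compound exposure lasted 3 days before fixation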;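 for nuclei count: percent of the per-plate median nuclei count of sample wells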). The note with it: exon1htt(103Q)mCFP cell line, aggregate imaging, at 2 µM; inhibition of aggregation: stronger effect = higher value; nuclei count: measured here: cell count, toxicity.
The nature of test [3]: inhibitors of E-selectin induction by TNFa, primary screen, imaging, HUVEC, immunofluorescence, MLSMR starter and 10KST1 sets (AID 487;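 active = visually confirmed hit in the image check and inhibition above 20%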;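 for inhibition: signal is fraction of cell area covered by stained E-selectin grains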;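 for nuclei count: 100% = median nuclei count of all wells on the same plate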). The note with it: HUVEC TNFalpha-induced E-selectin immunofluorescence imaging, at 2 µM; inhibition: stronger effect = higher value; nuclei count: measured here: cell number, toxicity.
Test [4] deals with Voltage-gated potassium channel subunit beta-2 (Rattus norvegicus) (UniProt P62483). Nature of the test: KvBeta enzyme negative modulators, primary screen, biochemical, NADPH fluorescence (AID 622;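 active = fluorescence slope higher than the sample average by over 3 SD, cut at about -0.22 in these data, passing the limit was not always enough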;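 note: slope of raw intensity against log time taken from 70 to 1610 s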). The note with it: recombinant KvBeta, 4-cyanobenzaldehyde reduction, at 10 µM, stronger effect = higher value.
For test [5] the target is unchanged. Nature of the test: KvBeta positive modulators, primary screen, biochemical, NADPH fluorescence (AID 623;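 active = NADPH fluorescence slope more negative than the mean of all samples by about 3 SD, 99.7% confidence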;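 note: fluorescence intensity change per second fitted from 20 to 320 s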). The note with it: Recombinant KvBeta, NADPH fluorescence decrease slope, 10 min; at 10 µM; stronger effect = lower value.
The target in test [6] is Muscarinic acetylcholine receptor M4 (Homo sapiens) (UniProt P08173). Nature of the test: compounds altering M4/GIRK thallium flux, either direction, primary screen, M4 allosteric agonist project, cell-based, HEK293 M4/GIRK, BTC-AM (AID 625;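 active = fluorescence slope after compound addition differing from the mean of all tested samples at 99.7% confidence, mostly higher but some lower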;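 note: thallium influx through GIRK channels coupled to M4 in HEK293 cells with BTC-AM dye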). The note with it: at 10 µM, actives lie on both sides. An outline of the steps: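 assay system = HEK293 cells with M4 receptor and GIRK channels | medium = pH 7.3 thallium assay buffer | doses = 10 µM final, single point | timing = cells overnight at 37 °C, BTC-AM loading 1 h, reads 2 min total | signal = BTC-AM fluorescence, 1 Hz kinetic reads | read-out = post-addition slope, 15–24 s, of baseline-normalized fluorescence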

Test [7] in a line: inhibitors of Sendai virus-induced IRF3 signaling, primary screen, TLR/RLR signaling modifier project, cell-based, Sendai virus stimulus, luciferase, 10K MLSCN set (AID 602276).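 Note: firefly luciferase from ISG56 promoter only with Renilla not read in this screen; 0% = Sendai virus plus DMSO and 100% = medium plus DMSO without virus.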 The note with it: HEK293 RL24 IRF3 luciferase reporter, at 10 µM, stronger effect = higher value.
Test [8] can be described thus: inhibitors of poly I:C-induced TLR3 signaling, primary screen, cell-based, poly I:C stimulus, luciferase, 10K MLSCN set (AID 602277;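 active = inhibition of the reporter signal at or above 50%; inactive = inhibition below 50%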). Particulars: HEK293-TLR3 RL24 IRF3 luciferase reporter, at 10 µM, stronger effect = higher value. (In general: Reporter assays use an easily measured gene product as a stand-in for the process of interest.)

Molecules are shown by their SMILES. The source made the active and inactive calls.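 Rule for the calls, unless noted: active = inhibition at or above 50% at 10 µM; inactive = inhibition below 50%.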

Chain of Muscarinic acetylcholine receptor M4 (Homo sapiens) (P08173 whole entry, looked up): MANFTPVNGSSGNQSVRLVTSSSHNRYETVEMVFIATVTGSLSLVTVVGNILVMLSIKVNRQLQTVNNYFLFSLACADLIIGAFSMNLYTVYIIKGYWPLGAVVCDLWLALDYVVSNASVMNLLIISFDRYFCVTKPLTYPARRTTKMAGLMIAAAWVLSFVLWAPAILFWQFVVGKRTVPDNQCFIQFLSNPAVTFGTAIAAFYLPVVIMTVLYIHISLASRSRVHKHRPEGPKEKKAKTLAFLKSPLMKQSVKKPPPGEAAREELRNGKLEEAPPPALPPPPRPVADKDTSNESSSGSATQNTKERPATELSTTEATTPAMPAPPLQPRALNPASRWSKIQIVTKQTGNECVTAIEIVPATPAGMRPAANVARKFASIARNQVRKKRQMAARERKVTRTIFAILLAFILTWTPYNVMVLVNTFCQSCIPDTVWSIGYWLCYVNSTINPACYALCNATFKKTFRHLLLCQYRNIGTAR
Chain of Voltage-gated potassium channel subunit beta-2 (Rattus norvegicus) (P62483 whole entry, looked up): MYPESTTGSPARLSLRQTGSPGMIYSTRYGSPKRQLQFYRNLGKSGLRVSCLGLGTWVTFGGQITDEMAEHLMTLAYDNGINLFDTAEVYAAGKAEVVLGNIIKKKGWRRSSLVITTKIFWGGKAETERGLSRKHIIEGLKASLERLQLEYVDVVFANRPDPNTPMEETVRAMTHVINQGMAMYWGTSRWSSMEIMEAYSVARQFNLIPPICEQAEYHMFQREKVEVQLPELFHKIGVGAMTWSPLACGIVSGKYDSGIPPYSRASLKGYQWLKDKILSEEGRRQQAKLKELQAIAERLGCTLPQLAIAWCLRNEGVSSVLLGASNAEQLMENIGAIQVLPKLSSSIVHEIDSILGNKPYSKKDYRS

By inhibition is commonly meant the drop in the measured response relative to a control, in per cent. `C/C(N)=C(\C#N)C(=O)NCCc1ccccn1`: in test [1], the cell count was found to be 326. The inhibition in test [1] is -1.7% (inactive); in test [3], -26.9% (inactive); in test [7] it was 7.83% (inactive); in test [8], 13.8% (inactive). Further, in test [2], the inhibition of aggregation was -11.6% (inactive). In addition, the nuclei count in test [2] was determined as 106%; in test [3] it was 102%. Also, the fluorescence slope in test [4] was -0.613 (inactive); in test [6], 0.00369 (inactive). Further, the NADPH fluorescence slope in test [5] is 2e-05 (inactive).
Take `COc1ccc(N2CCN(C(=O)CN3C(=O)C4CC=CCC4C3=O)CC2)cc1` (stereo not given): in test [1], the cell count was 693. In addition, the inhibition in test [1] was 9.7% (inactive); in test [3], 55.9% (inactive); in test [7], -11% (inactive); in test [8], -14.6% (inactive). For the same molecule, the inhibition of aggregation in test [2] is 11% (inactive). Also, the values for the nuclei count in test [2] and in test [3] were 108% and 90.3%, respectively. Also, the fluorescence slope is -0.575 (inactive) in test [4] and 0.00533 (inactive) in test [6]. For the same molecule, in test [5], the NADPH fluorescence slope is 3.5e-05 (inactive).
In the case of `Cn1c(=O)c2c(ncn2CC(O)CNc2ccc(Cl)cc2)n(C)c1=O` (stereo not given), the cell count in test [1] turned out to be 629. Also, the inhibition is -6.3% (inactive) in test [1], -104% (inactive) in test [3], 3.66% (inactive) in test [7] and 2.85% (inactive) in test [8]. Moreover, the inhibition of aggregation in test [2] was -15.7% (inactive). In addition, the nuclei count worked out at 100% in test [2] and 110% in test [3]. In addition, the fluorescence slope in test [4] was -0.447 (inactive); in test [6], 0.00475 (inactive). Moreover, the NADPH fluorescence slope in test [5] was 3.3e-05 (inactive).
`O=C(N1CCCCCC1)N1CCN(S(=O)(=O)N2CCCCC2)CC1`: the cell count in test [1] is 323. The inhibition is -2.2% (inactive) in test [1], -33.5% (inactive) in test [3], 24% (inactive) in test [7] and 12.9% (inactive) in test [8]. Besides, the inhibition of aggregation in test [2] is 9.2% (inactive). The nuclei count in test [2] came out at 106%; in test [3], 126%. In addition, the fluorescence slope is -0.579 (inactive) in test [4] and 0.00553 (inactive) in test [6]. For the same molecule, the NADPH fluorescence slope in test [5] was -4.8e-05 (inactive).
For `Cc1ccc(-c2ccc(/C=N/n3cnnc3)o2)cc1Cl`, the cell count in test [1] is 432. In addition, the inhibition was -1.5% (inactive) in test [1], 10.4% (inactive) in test [3], 3.11% (inactive) in test [7] and -7.7% (inactive) in test [8]. Moreover, the inhibition of aggregation in test [2] is 2.7% (inactive). Besides, the nuclei count turned out to be 85.3% in test [2] and 110% in test [3]. For the same molecule, the fluorescence slope in test [4] is -0.555 (inactive); in test [6] it was 0.00662 (inactive). Moreover, the NADPH fluorescence slope in test [5] is -1.9e-05 (inactive).
For the molecule `c1cncc(-c2nnc(-c3ccco3)o2)c1`, the cell count in test [1] turned out to be 383. In addition, the inhibition in test [1] was -1.1% (inactive); in test [3], 3.9% (inactive); in test [7], -1.51% (inactive); in test [8], -11.7% (inactive). Besides, the inhibition of aggregation in test [2] was -27% (inactive). The nuclei count in test [2] came to 116%; in test [3], 95.6%. The values for the fluorescence slope in test [4] and in test [6] were -0.532 (inactive) and 0.00567 (inactive), respectively. Moreover, the NADPH fluorescence slope in test [5] is -1.2e-05 (inactive).
For the molecule `CCOC(=O)C1=C(CC)Nc2ccccc2N=C1NC(=O)Nc1ccccc1OC`, in test [1], the cell count is 485. Further, the inhibition in test [1] was -12.3% (inactive); in test [3], -15% (inactive); in test [7], 26.2% (inactive); in test [8], 38.4% (inactive). For the same molecule, the inhibition of aggregation in test [2] is 7.2% (inactive). Also, the results for the nuclei count in test [2] and in test [3] were 116% and 119%, respectively. The figures for the fluorescence slope in test [4] and in test [6] were -0.593 (inactive) and 0.00703 (inactive), respectively. Further, the NADPH fluorescence slope in test [5] was 2.9e-06 (inactive).
On to `CCOC(=O)CSc1nc2ccccc2c(=O)n1CCN1CCOCC1`, for which the cell count in test [1] was 513. Further, the inhibition was -3.4% (inactive) in test [1], 4.2% (inactive) in test [3], -2.06% (inactive) in test [7] and 17.7% (inactive) in test [8]. The inhibition of aggregation in test [2] was -7.1% (inactive). Moreover, the results for the nuclei count in test [2] and in test [3] were 96.3% and 109%, respectively. Moreover, the fluorescence slope in test [4] was -0.474 (inactive); in test [6], 0.00551 (inactive). Besides, the NADPH fluorescence slope in test [5] is -1.3e-06 (inactive).
With `O=C(COc1ccc2c(c1)OCO2)NC12CC3CC(CC(C3)C1)C2`, the cell count in test [1] was found to be 337. Besides, the inhibition in test [1] is -3.7% (inactive); in test [3], -142% (inactive); in test [7] it was -38.5% (inactive); in test [8] it was -35.6% (inactive). Moreover, the inhibition of aggregation in test [2] is 1.3% (inactive). The results for the nuclei count in test [2] and in test [3] were 91.5% and 99.1%, respectively. Moreover, the results for the fluorescence slope in test [4] and in test [6] were -0.411 (inactive) and 0.00898 (inactive), respectively. Besides, in test [5], the NADPH fluorescence slope is -4.1e-05 (inactive).
As to `O=C1CC(C(=O)Nc2ccccc2)C2(CCCC2)O1` (stereo not given), the cell count in test [1] was 425. The inhibition was 6% (inactive) in test [1], -80.4% (inactive) in test [3], 4.72% (inactive) in test [7] and 6.07% (inactive) in test [8]. Besides, in test [2], the inhibition of aggregation was 2.4% (inactive). Further, the nuclei count in test [2] came out at 106%; in test [3] it was 110%. Further, the fluorescence slope was -0.569 (inactive) in test [4] and 0.00631 (inactive) in test [6]. For the same molecule, the NADPH fluorescence slope in test [5] is -5.8e-05 (inactive).
Consider `CCOc1cccc(C(=O)Nc2cccc(-c3nc4ncccc4o3)c2C)c1`, for which, in test [1], the cell count was 333. Moreover, the inhibition in test [1] is 3.3% (inactive); in test [3] it was -46.8% (inactive); in test [7] it was 11.9% (inactive); in test [8] it was -11.2% (inactive). Further, the inhibition of aggregation in test [2] is 10.5% (inactive). Moreover, the nuclei count in test [2] was 103%; in test [3] it was 108%. Besides, the results for the fluorescence slope in test [4] and in test [6] were -0.545 (inactive) and 0.00572 (inactive), respectively. Also, the NADPH fluorescence slope in test [5] was -3e-05 (inactive).
For `CCCC(C)C(=O)Nc1ccc(C(N)=O)cc1` (stereo not given), the cell count in test [1] was 668. Moreover, the inhibition in test [1] was 0.5% (inactive); in test [3], 22.4% (inactive); in test [7], 11.2% (inactive); in test [8], 13.5% (inactive). The inhibition of aggregation in test [2] is 1% (inactive). Moreover, the nuclei count in test [2] amounted to 110%; in test [3], 87%. Besides, the fluorescence slope is -0.272 (inactive) in test [4] and 0.00544 (inactive) in test [6]. Further, the NADPH fluorescence slope in test [5] was -3.2e-05 (inactive).
`CN1CCN(C(=O)c2cnn3c(C(F)F)cc(C4CC4)nc23)CC1`: in test [1], the cell count turned out to be 277. In addition, the inhibition was -6.3% (inactive) in test [1], -8.6% (inactive) in test [3], 21% (inactive) in test [7] and 30% (inactive) in test [8]. Moreover, the inhibition of aggregation in test [2] is -15.2% (inactive). In addition, the nuclei count in test [2] is 63.5%; in test [3], 100%. In addition, the fluorescence slope is -0.513 (inactive) in test [4] and 0.00468 (inactive) in test [6]. Also, in test [5], the NADPH fluorescence slope was -0.000106 (inactive).
Regarding `CCOCCCNCC(=O)N1CCN(S(=O)(=O)c2ccc(C)cc2)CC1`, in test [1], the cell count was found to be 642. In addition, the inhibition is 19.3% (inactive) in test [1], -61.6% (inactive) in test [3], 7.31% (inactive) in test [7] and 27.6% (inactive) in test [8]. For the same molecule, the inhibition of aggregation in test [2] was -0.2% (inactive). Also, the nuclei count amounted to 94.5% in test [2] and 131% in test [3]. For the same molecule, the fluorescence slope is -0.614 (inactive) in test [4] and 0.00526 (inactive) in test [6]. Moreover, the NADPH fluorescence slope in test [5] was 1.2e-05 (inactive).
For `COc1cc(NC(=O)c2cc(OC)c(OC)c(OC)c2)c(OC)cc1NC(=O)CN1CCCCC1`, the cell count in test [1] worked out at 700. For the same molecule, the inhibition in test [1] is -11.1% (inactive); in test [3], -14.6% (inactive); in test [7], 3.03% (inactive); in test [8], -8.31% (inactive). Also, the inhibition of aggregation in test [2] was 12.2% (inactive). Further, the nuclei count in test [2] and in test [3] was 115% in each case. Moreover, the fluorescence slope is -0.309 (inactive) in test [4] and 0.00436 (inactive) in test [6]. In test [5], the NADPH fluorescence slope is -3.3e-05 (inactive).
